# According to ChEMBL document CHEMBL4825764, “Flavonoid Monomers as Potent, Nontoxic, and Selective Modulators of the Breast Cancer Resistance Protein (ABCG2)” (J Med Chem, 2021):
# Tested on: L929
# Test: Cytotoxicity against mouse L929 cells assessed as reduction in cell viability
# Assay type: cell-based
# Conditions: not given
row,Compound,IC50 [µM]
1,COC(=O)c1cccc(COc2c(-c3ccc(OCCCCc4cn(CCOCCO)nn4)cc3)oc3ccccc3c2=O)c1,13.3
2,COC(=O)c1cccc(COc2c(-c3ccc(OCCOCCn4cc(CNc5ccccc5)nn4)cc3)oc3ccccc3c2=O)c1,> 100
3,COC(=O)c1cccc(COc2c(-c3ccc(OCCOCCn4cc(CCN5C(=O)c6ccccc6C5=O)nn4)cc3)oc3ccccc3c2=O)c1,> 100
4,COC(=O)c1cccc(COc2c(-c3ccc(OCCOCCOCCN=[N+]=[N-])cc3)oc3ccccc3c2=O)c1,28.4
5,COC(=O)c1cccc(COc2c(-c3ccc(OCCOCCOCCn4cc(CN(C)Cc5ccccc5)nn4)cc3)oc3ccccc3c2=O)c1,> 100

# Species: Homo sapiens
# Test: Selectivity index, ratio of EC50 for inhibition of MRP1 (unknown origin) expressed in 2008/MRP1 cells assessed as reversal of doxorubicin resistance to EC50 for inhibition of BCRP (unknown origin) transfected in HEK293/R2 cells assessed as reversal of topotecan resistance
# Assay type: cell-based
# Conditions: not given
# Procedure, shortened: (§1)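 Selectivity index is the EC50 against the other transporter's line divided by the EC50 in the BCRP line. All values come from 5-day MTS reversal assays. These use topotecan in HEK293/R2 (0–2000 nM) or MCF7-MX100 (0–100 μM), doxorubicin in 2008/MRP1, and paclitaxel in LCC6MDR, each with modulator at 0–1000 nM.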
row,Compound,Ratio EC50
1,COC(=O)c1cccc(COc2c(-c3ccc(OCCCCc4cn(CCOCCO)nn4)cc3)oc3ccccc3c2=O)c1,100
2,COC(=O)c1cccc(COc2c(-c3ccc(OCCOCCn4cc(CNc5ccccc5)nn4)cc3)oc3ccccc3c2=O)c1,38
3,COC(=O)c1cccc(COc2c(-c3ccc(OCCOCCn4cc(CCN5C(=O)c6ccccc6C5=O)nn4)cc3)oc3ccccc3c2=O)c1,22
4,COC(=O)c1cccc(COc2c(-c3ccc(OCCOCCOCCN=[N+]=[N-])cc3)oc3ccccc3c2=O)c1,118
5,COC(=O)c1cccc(COc2c(-c3ccc(OCCOCCOCCn4cc(CN(C)Cc5ccccc5)nn4)cc3)oc3ccccc3c2=O)c1,62

# Species: Homo sapiens
# Test: Selectivity index, ratio of EC50 for inhibition of P-gp (unknown origin) expressed in LCC6MDR cells assessed as reversal of paclitaxel resistance to EC50 for Inhibition of BCRP (unknown origin) expressed in MCF7/MX100 cells assessed as reversal of topotecan resistance
# Assay type: cell-based
# Conditions: not given
# Procedure, shortened: as §1
row,Compound,Ratio EC50
1,COC(=O)c1cccc(COc2c(-c3ccc(OCCCCc4cn(CCOCCO)nn4)cc3)oc3ccccc3c2=O)c1,22
2,COC(=O)c1cccc(COc2c(-c3ccc(OCCOCCn4cc(CNc5ccccc5)nn4)cc3)oc3ccccc3c2=O)c1,23
3,COC(=O)c1cccc(COc2c(-c3ccc(OCCOCCn4cc(CCN5C(=O)c6ccccc6C5=O)nn4)cc3)oc3ccccc3c2=O)c1,10
4,COC(=O)c1cccc(COc2c(-c3ccc(OCCOCCOCCN=[N+]=[N-])cc3)oc3ccccc3c2=O)c1,18
5,COC(=O)c1cccc(COc2c(-c3ccc(OCCOCCOCCn4cc(CN(C)Cc5ccccc5)nn4)cc3)oc3ccccc3c2=O)c1,29

# Molecular target: T1, BCRP (ABCG2) (Homo sapiens, UniProt Q9UNQ0)
# T1 sequence (Q9UNQ0 whole entry): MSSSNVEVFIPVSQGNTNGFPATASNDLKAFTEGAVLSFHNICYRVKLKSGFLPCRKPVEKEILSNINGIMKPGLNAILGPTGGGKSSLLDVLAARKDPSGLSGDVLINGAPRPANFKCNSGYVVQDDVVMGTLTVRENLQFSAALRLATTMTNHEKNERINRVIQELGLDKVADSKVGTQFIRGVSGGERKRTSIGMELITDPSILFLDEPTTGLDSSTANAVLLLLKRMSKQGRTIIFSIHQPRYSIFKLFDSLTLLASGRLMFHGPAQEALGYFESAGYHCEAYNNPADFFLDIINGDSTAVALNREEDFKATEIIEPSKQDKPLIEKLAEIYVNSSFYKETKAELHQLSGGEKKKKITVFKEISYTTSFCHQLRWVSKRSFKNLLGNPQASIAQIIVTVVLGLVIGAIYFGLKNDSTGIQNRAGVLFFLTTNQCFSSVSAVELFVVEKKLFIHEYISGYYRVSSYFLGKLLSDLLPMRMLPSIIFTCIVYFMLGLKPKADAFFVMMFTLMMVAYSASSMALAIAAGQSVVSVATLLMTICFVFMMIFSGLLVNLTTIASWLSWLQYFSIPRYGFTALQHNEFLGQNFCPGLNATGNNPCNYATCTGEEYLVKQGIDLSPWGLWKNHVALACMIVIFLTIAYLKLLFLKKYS
# Test: Inhibition of BCRP (unknown origin) expressed in HEK293/R2 cells assessed as conformational change by measuring increase in 5D3 shift at 1 uM preincubated for 15 mins followed by FITC mouse antihuman BCRP antibody addition measured after 30 mins by flow cytometry analysis
# Assay type: cell-based
# Conditions: HEK293/R2 cells expressing BCRP, time 45 min
# Procedure, shortened: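 5 × 10^5 HEK293/R2 cells in FACS buffer were shaken 15 min at 37 °C with 1 μM compound. FITC 5D3 anti-BCRP was then added for 30 min at 37 °C and fluorescence read by flow cytometry on FL1. Compound-only background was subtracted and the untreated DMSO shift removed. Result is % of the 1 μM Ko143-induced shift.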
row,Compound,"inhibition at 0.5 h, 1 µM [%]"
1,COc1cc2c(cc1OC)CN(CCc1ccc(NC(=O)c3cccc4c(=O)c5cccc(OC)c5[nH]c34)cc1)CC2,100

# Molecular target: T1, BCRP (ABCG2)
# Test: Inhibition of BCRP (unknown origin) expressed in HEK293/R2 cells assessed as conformational change by measuring increase in 5D3 shift at 10 uM preincubated for 15 mins followed by FITC mouse antihuman BCRP antibody addition measured after 30 mins by flow cytometry analysis
# Assay type: cell-based
# Conditions: HEK293/R2 cells expressing BCRP, time 45 min
# Procedure, shortened: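 HEK293/R2 cells (5 x 10⁵) in FACS buffer (0.1 % BSA, 1 mM EDTA in PBS) were pre-incubated with compound for 15 min at 37 °C with shaking. FITC anti-human BCRP antibody (clone 5D3) was then added for 30 min at 37 °C. Cells were washed and read by flow cytometry (FL1, 50,000 events). Compound-only FITC background and the DMSO-control signal were subtracted, and the shift was expressed as % of the 1 µM Ko143 shift.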
row,Compound,"inhibition at 0.5 h, 10 µM [%]"
1,CCOc1ccc(-c2nc3cc(-c4nc5cc(N6CCN(C)CC6)ccc5[nH]4)ccc3[nH]2)cc1,19
2,O=c1c(O)c(-c2ccc(O)c(O)c2)oc2cc(O)cc(O)c12 [QUERCETIN],39

# Species: Homo sapiens
# Test: Selectivity index, ratio of EC50 for inhibition of P-gp (unknown origin) expressed in LCC6MDR cells assessed as reversal of paclitaxel resistance to EC50 for inhibition of BCRP (unknown origin) transfected in HEK293/R2 cells assessed as reversal of topotecan resistance
# Assay type: cell-based
# Conditions: not given
# Procedure, shortened: as §1
row,Compound,Ratio EC50
1,COC(=O)c1cccc(COc2c(-c3ccc(OCCCCc4cn(CCOCCO)nn4)cc3)oc3ccccc3c2=O)c1,61
2,COC(=O)c1cccc(COc2c(-c3ccc(OCCOCCn4cc(CNc5ccccc5)nn4)cc3)oc3ccccc3c2=O)c1,38
3,COC(=O)c1cccc(COc2c(-c3ccc(OCCOCCn4cc(CCN5C(=O)c6ccccc6C5=O)nn4)cc3)oc3ccccc3c2=O)c1,22
4,COC(=O)c1cccc(COc2c(-c3ccc(OCCOCCOCCN=[N+]=[N-])cc3)oc3ccccc3c2=O)c1,35
5,COC(=O)c1cccc(COc2c(-c3ccc(OCCOCCOCCn4cc(CN(C)Cc5ccccc5)nn4)cc3)oc3ccccc3c2=O)c1,51

# Tested on: 2008
# Test: Selectivity index, ratio of EC50 for inhibition of MRP1 (unknown origin) expressed in 2008/MRP1 cells assessed as reversal of doxorubicin resistance to Inhibition of BCRP (unknown origin) expressed in MCF7/MX100 cells assessed as reversal of topotecan resistance
# Assay type: cell-based
# Conditions: Homo sapiens
# Procedure, shortened: as §1
row,Compound,Ratio EC50
1,COC(=O)c1cccc(COc2c(-c3ccc(OCCCCc4cn(CCOCCO)nn4)cc3)oc3ccccc3c2=O)c1,36
2,COC(=O)c1cccc(COc2c(-c3ccc(OCCOCCn4cc(CNc5ccccc5)nn4)cc3)oc3ccccc3c2=O)c1,23
3,COC(=O)c1cccc(COc2c(-c3ccc(OCCOCCn4cc(CCN5C(=O)c6ccccc6C5=O)nn4)cc3)oc3ccccc3c2=O)c1,10
4,COC(=O)c1cccc(COc2c(-c3ccc(OCCOCCOCCN=[N+]=[N-])cc3)oc3ccccc3c2=O)c1,60
5,COC(=O)c1cccc(COc2c(-c3ccc(OCCOCCOCCn4cc(CN(C)Cc5ccccc5)nn4)cc3)oc3ccccc3c2=O)c1,35
